Data published in ChEMBL document CHEMBL1795205, “The new 5- or 6-azapyrimidine and cyanuric acid derivatives of l-ascorbic acid bearing the free C-5 hydroxy or C-4 amino group at the ethylenic spacer: CD-spectral absolute configuration determination and biological activity evaluations” (Eur J Med Chem, 2011).
pIC50: −log10 of the molar value. Calls of active or inactive are those of the source. The calls are words filed in the database; no cut-off is given here.

What was measured:
SW-620 [1] = experiment: Induction of cell cycle arrest in human SW620 cells assessed as accumulation at G1 phase at 5 uM after 48 hrs by flow cytometry (reference value: 46.6 +/- 4.88%); format: functional
HeLa [2] = experiment: Induction of cell cycle arrest in human HeLa cells assessed as accumulation at G2/M phase at 5 uM after 24 hrs by flow cytometry relative to control; format: functional
Procedure, shortened: (§1)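 Cells were seeded at 3×10⁵ per well in 6-well plates and treated after overnight incubation for 24 and 48 h. They were trypsinized, washed three times in PBS, fixed in cold ethanol and stored at −20 °C. Pellets were washed twice in PBS and treated with RNase A at 37 °C for 15 min, then stained with PI for 30 min in the dark. DNA content was measured by flow cytometry.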

MIA PaCa-2 [3] = experiment: Induction of cell cycle arrest in human MIAPaCa2 cells assessed as accumulation at subG1 phase at 1 uM after 24 hrs by flow cytometry (reference value: 0.32 +/- 0.009%); format: functional
HeLa [4] = experiment: Induction of cell cycle arrest in human HeLa cells assessed as accumulation at S phase at 1 uM after 48 hrs by flow cytometry relative to control; format: functional; procedure, shortened: as §1
SW-620 [5] = experiment: Induction of cell cycle arrest in human SW620 cells assessed as accumulation at subG1 phase at 5 uM after 24 hrs by flow cytometry (reference value: 0.37 +/- 0.36%); format: functional
SW-620 [6] = experiment: Induction of cell cycle arrest in human SW620 cells assessed as accumulation at G1 phase at 1 uM after 24 hrs by flow cytometry (reference value: 51.6 +/- 0.07%); format: functional
SW-620 [7] = experiment: Induction of cell cycle arrest in human SW620 cells assessed as accumulation at G1 phase at 5 uM after 24 hrs by flow cytometry (reference value: 51.6 +/- 0.07%); format: functional
MIA PaCa-2 [8] = experiment: Induction of cell cycle arrest in human MIAPaCa2 cells assessed as accumulation at G2/M phase at 5 uM after 24 hrs by flow cytometry (reference value: 10.3 +/- 0.07%); format: functional
HeLa [9] = experiment: Induction of cell cycle arrest in human HeLa cells assessed as accumulation at G1 phase at 1 uM after 24 hrs by flow cytometry relative to control; format: functional; procedure, shortened: as §1
MIA PaCa-2 [10] = experiment: Induction of cell cycle arrest in human MIAPaCa2 cells assessed as accumulation at subG1 phase at 5 uM after 48 hrs by flow cytometry (reference value: 0.20 +/- 0.06%); format: functional
WI-38 = experiment: Cytotoxicity against human WI38 cells assessed as inhibition of cell proliferation after 72 hrs by MTT assay; format: cell-based; settings: WI-38, 72 h
Procedure, shortened: (§2)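 Monolayer cells grown in DMEM with 10% FBS were seeded on day 0 at 3000–6000 cells/well, set by each line's doubling time. Agents were added the next step in five 10-fold dilutions (0.01–100) for 72 h, with DMSO ≤0.1% and a solvent control. MTT absorbance was converted to percentage growth versus untreated wells on the same plate. Where all PGs exceeded 50, the top concentration was reported as ">". ANOVA/Tukey, p<0.05.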

SW-620 [11] = experiment: Induction of cell cycle arrest in human SW620 cells assessed as accumulation at S phase at 1 uM after 48 hrs by flow cytometry (reference value: 41.7 +/- 2.47%); format: functional
HeLa [12] = experiment: Induction of cell cycle arrest in human HeLa cells assessed as accumulation at G2/M phase at 1 uM after 48 hrs by flow cytometry relative to control; format: functional; procedure, shortened: as §1
SW-620 [13] = experiment: Induction of cell cycle arrest in human SW620 cells assessed as accumulation at S phase at 5 uM after 24 hrs by flow cytometry (reference value: 37.7 +/- 0.01%); format: functional
SW-620 [14] = experiment: Induction of cell cycle arrest in human SW620 cells assessed as accumulation at G2/M phase at 5 uM after 48 hrs by flow cytometry (reference value: 11.9 +/- 2.33%); format: functional
HeLa [15] = experiment: Induction of cell cycle arrest in human HeLa cells assessed as accumulation at G1 phase at 5 uM after 24 hrs by flow cytometry relative to control; format: functional; procedure, shortened: as §1
SW-620 [16] = experiment: Induction of cell cycle arrest in human SW620 cells assessed as accumulation at subG1 phase at 1 uM after 48 hrs by flow cytometry (reference value: 0.18 +/- 0.036%); format: functional
HeLa [17] = experiment: Induction of apoptosis in human HeLa cells at 1 to 5 uM after 24 to 48 hrs by annexin V/PI staining; format: functional, cell-based
Procedure, shortened: (§3)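 Cells were seeded on slides, incubated 24 h, then exposed to compound for 24 and 48 h. They were washed with PBS and binding buffer, incubated with annexin-V for 10 min, washed with binding buffer, and stained with PI.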

SW-620 [18] = experiment: Induction of apoptosis in human SW620 cells at 1 to 5 uM after 24 to 48 hrs by annexin V/PI staining; format: functional, cell-based; procedure, shortened: as §3
MIA PaCa-2 [19] = experiment: Induction of cell cycle arrest in human MIAPaCa2 cells assessed as accumulation at G1 phase at 5 uM after 48 hrs by flow cytometry (reference value: 44.7 +/- 7.21%); format: functional
MIA PaCa-2 [20] = experiment: Induction of cell cycle arrest in human MIAPaCa2 cells assessed as accumulation at G2/M phase at 1 uM after 48 hrs by flow cytometry (reference value: 9.35 +/- 0.92%); format: functional
SW-620 [21] = experiment: Induction of cell cycle arrest in human SW620 cells assessed as accumulation at G2/M phase at 1 uM after 24 hrs by flow cytometry (reference value: 10.7 +/- 0.07%); format: functional
HeLa [22] = experiment: Induction of cell cycle arrest in human HeLa cells assessed as accumulation at S phase at 1 uM after 24 hrs by flow cytometry relative to control; format: functional; procedure, shortened: as §1
HeLa [23] = experiment: Induction of cell cycle arrest in human HeLa cells assessed as accumulation at S phase at 5 uM after 48 hrs by flow cytometry relative to control; format: functional; procedure, shortened: as §1
MIA PaCa-2 [24] = experiment: Cytostatic activity against human MIAPaCa2 cells assessed as inhibition of cell proliferation after 72 hrs by MTT assay; format: functional, cell-based; settings: MIA PaCa-2, 72 h; procedure, shortened: as §2

In the case of `Nc1ncn(C/C=C2\OC(=O)C(OCc3ccccc3)=C2OCc2ccccc2)c(=O)n1`, the Activity (SW-620 [1]) was 39.1%, the Activity (HeLa [2]) was 11.5% and the Activity (MIA PaCa-2 [3]) was 0.2%. The Activity (HeLa [4]) was 65.6%, the Activity (SW-620 [5]) was 0.2% and the Activity (SW-620 [6]) was 41.3%. It also gave an Activity (SW-620 [7]) of 24.1%, an Activity (MIA PaCa-2 [8]) of 7.05% and an Activity (HeLa [9]) of 29.4%. The Activity (MIA PaCa-2 [10]) was 0.31%, the pIC50 (WI-38) was 5.33 and the Activity (SW-620 [11]) was 58.9%. For the same compound, the Activity (HeLa [12]) was 14.4%, the Activity (SW-620 [13]) was 58.3% and the Activity (SW-620 [14]) was 9.2%. For the same compound, the Activity (HeLa [15]) was 16.5%, the Activity (SW-620 [16]) was 0.05% and the Activity (HeLa [17]) was “inactive”. For the same compound, the Activity (SW-620 [18]) was “inactive”, the Activity (MIA PaCa-2 [19]) was 29% and the Activity (MIA PaCa-2 [20]) was 12.9%. For the same compound, the Activity (SW-620 [21]) was 8.15%, the Activity (HeLa [22]) was 58.8% and the Activity (HeLa [23]) was 62.3%. It also gave a pIC50 (MIA PaCa-2 [24]) of 6.04.
